ChEMBL document CHEMBL1921722, “In vitro and in vivo evaluation of select kahalalide F analogs with antitumor and antifungal activities” (Bioorg Med Chem, 2011)
In brackets after ≈: the same amount, converted by molar mass. Activity calls are given as the source filed them.

Assays:
[1] = system: SK-MEL-2; assay: Cytotoxicity against human SK-MEL-2 cells by sulforhodamine B assay; format: functional; conditions: for TGI: read-out: pTGI (converted)
Method in brief: (§1)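 NCI Developmental Therapeutics Program 60-cell-line human tumor panel screen, run at NCI. A single-concentration pre-screen was followed by a five-concentration dose-response in 10-fold steps. GI50 is the concentration that reduces growth of treated cells to half that of untreated control cells. TGI is the concentration that completely halts growth.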

[2] = system: OVCAR-5; assay: Cytotoxicity against human OVCAR5 cells by sulforhodamine B assay; format: functional; conditions: for TGI: read-out: pTGI (converted); method in brief: as §1
[3] = system: A498; assay: Cytotoxicity against human A498 cells by sulforhodamine B assay; format: functional; conditions: for TGI: read-out: pTGI (converted)
Method in brief: (§2)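 Run at NCI in the DTP 60-cell-line human tumor panel by standard procedure. Compounds were first screened at a single concentration, then tested at five tenfold-spaced concentrations. GI50 is the concentration reducing treated-cell growth to half that of untreated controls; TGI is the concentration completely halting growth.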

[4] = system: ACHN; assay: Cytotoxicity against human ACHN cells by sulforhodamine B assay; format: functional; method in brief: as §2
[5] = system: TK-10; assay: Cytotoxicity against human TK10 cells by sulforhodamine B assay; format: functional; conditions: for TGI: read-out: pTGI (converted); method in brief: as §1
[6] = system: UO-31; assay: Cytotoxicity against human UO31 cells by sulforhodamine B assay; format: functional; conditions: for TGI: read-out: pTGI (converted); method in brief: as §1
[7] = system: MCF7; assay: Cytotoxicity against human MCF7 cells by sulforhodamine B assay; format: functional
[8] = system: SF-539; assay: Cytotoxicity against human SF539 cells assessed as cell growth at 8 nM by sulforhodamine B assay relative to control; format: functional; conditions: read-out: Activity
[9] = system: HCT-15; assay: Cytotoxicity against human HCT15 cells assessed as cell growth at 8 nM by sulforhodamine B assay relative to control; format: functional; conditions: read-out: Activity
[10] = system: Aspergillus fumigatus; assay: Antimicrobial activity against Aspergillus fumigatus ATCC 90906 by CLSI method; format: functional, organism-based
[11] = system: Mus musculus; assay: Acute toxicity in athymic nude mouse assessed as mortality at 400 mg/kg, […] after 19 days; format: organism-based; parameters: dose 400 mg/kg, route intraperitoneal; conditions: in vivo, ip, 456 h
[12] = system: Mus musculus; assay: Acute toxicity in athymic nude mouse assessed as mortality at 200 mg/kg, […] after 19 days; format: organism-based; parameters: dose 200 mg/kg, route intraperitoneal; conditions: in vivo, ip, 456 h
[13] = system: HOP-92; assay: Cytotoxicity against human HOP92 cells assessed as cell growth at 8 nM by sulforhodamine B assay relative to control; format: functional; conditions: read-out: Activity
[14] = system: EKVX; assay: Cytotoxicity against human EKVX cells assessed as cell growth at 8 nM by sulforhodamine B assay relative to control; format: functional; conditions: read-out: Activity
[15] = system: 786-0; assay: Cytotoxicity against human 786-0 cells assessed as cell growth at 8 nM by sulforhodamine B assay relative to control; format: functional; conditions: read-out: Activity; method in brief: as §2
[16] = system: HCT-116; assay: Cytotoxicity against human HCT116 cells assessed as cell growth at 80 nM by sulforhodamine B assay relative to control; format: functional; conditions: read-out: Activity
[17] = system: HCT-15; assay: Cytotoxicity against human HCT15 cells assessed as cell growth at 80 nM by sulforhodamine B assay relative to control; format: functional; conditions: read-out: Activity
[18] = system: UACC-257; assay: Cytotoxicity against human UACC257 cells assessed as cell growth at 80 nM by sulforhodamine B assay relative to control; format: functional; conditions: read-out: Activity
[19] = system: HOP-92; assay: Cytotoxicity against human HOP92 cells assessed as cell growth at 800 nM by sulforhodamine B assay relative to control; format: functional; conditions: read-out: Activity
[20] = system: SNB-19; assay: Cytotoxicity against human SNB19 cells assessed as cell growth at 800 nM by sulforhodamine B assay relative to control; format: functional; conditions: read-out: Activity
[21] = system: SK-MEL-2; assay: Cytotoxicity against human SK-MEL-2 cells assessed as cell growth at 800 nM by sulforhodamine B assay relative to control; format: functional; conditions: read-out: Activity
[22] = system: SK-MEL-28; assay: Cytotoxicity against human SK-MEL-28 cells assessed as cell growth at 800 nM by sulforhodamine B assay relative to control; format: functional; conditions: read-out: Activity
[23] = system: UACC-62; assay: Cytotoxicity against human UACC62 cells assessed as cell growth at 800 nM by sulforhodamine B assay relative to control; format: functional; conditions: read-out: Activity
[24] = system: EKVX; assay: Cytotoxicity against human EKVX cells assessed as cell growth at 8 uM by sulforhodamine B assay relative to control; format: functional; conditions: read-out: Activity
[25] = system: COLO 205; assay: Cytotoxicity against human COLO205 cells assessed as cell growth at 8 uM by sulforhodamine B assay relative to control; format: functional; conditions: read-out: Activity; method in brief: as §2
[26] = system: SNB-75; assay: Cytotoxicity against human SNB75 cells assessed as cell growth at 8 uM by sulforhodamine B assay relative to control; format: functional; conditions: read-out: Activity
[27] = system: UACC-62; assay: Cytotoxicity against human UACC62 cells assessed as cell growth at 8 uM by sulforhodamine B assay relative to control; format: functional; conditions: read-out: Activity
[28] = system: ACHN; assay: Cytotoxicity against human ACHN cells assessed as cell growth at 8 uM by sulforhodamine B assay relative to control; format: functional; conditions: read-out: Activity; method in brief: as §2
[29] = system: MCF7; assay: Cytotoxicity against human MCF7 cells assessed as cell growth at 8 uM by sulforhodamine B assay relative to control; format: functional; conditions: read-out: Activity
[30] = system: MDA-MB-435; assay: Cytotoxicity against human MDA-MB-435 cells assessed as cell growth at 8 uM by sulforhodamine B assay relative to control; format: functional; conditions: read-out: Activity
[31] = system: T47D; assay: Cytotoxicity against human T47D cells assessed as cell growth at 8 uM by sulforhodamine B assay relative to control; format: functional; conditions: read-out: Activity
[32] = system: SNB-75; assay: Cytotoxicity against human SNB75 cells assessed as cell growth at 80 uM by sulforhodamine B assay relative to control; format: functional; conditions: read-out: Activity
[33] = system: UACC-62; assay: Cytotoxicity against human UACC62 cells assessed as cell growth at 80 uM by sulforhodamine B assay relative to control; format: functional; conditions: read-out: Activity
[34] = system: LOX IMVI; assay: Antitumor activity against human LOXIMVI cells xenografted in mouse assessed as tumor cell killing at 4.7 mg/kg, ip qd for 4 days by MTT assay; format: functional, organism-based; parameters: dose 4.7 mg/kg
Method in brief: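 Hollow-fiber assay in mice. Tumor lines were grown in RPMI-1640 with 10% FBS and 2 mM glutamine. Cells at 2 × 10^6 cells/ml were loaded into 1 mm PVDF fibers (500,000 Da cutoff), heat-sealed at 2 cm and held 24–48 h at 37 °C, 5% CO2 before implantation. Compound was given IP. Fibers were collected the day after the fourth treatment for MTT (OD 540 nm, group means). A ≥50% cut in percent net growth versus vehicle counted as positive.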

[35] = system: HCT-116; assay: Cytotoxicity against human HCT116 cells by sulforhodamine B assay; format: functional; conditions: for TGI: read-out: pTGI (converted)
Method in brief: (§3)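 Run by the NCI Developmental Therapeutics Program on its 60-line human tumour cell panel using the standard procedure. Compounds went through a single-concentration prescreen first, and those active by NCI criteria went on to a five-concentration growth-inhibition test. GI50 is the concentration that cuts growth of treated cells to half that of untreated control cells.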

[36] = system: HCT-15; assay: Cytotoxicity against human HCT15 cells by sulforhodamine B assay; format: functional; method in brief: as §3
[37] = system: SF-268; assay: Cytotoxicity against human SF268 cells by sulforhodamine B assay; format: functional

C/C=C1\NC(=O)[C@H](Cc2ccccc2)NC(=O)[C@@H](C(C)C)NC(=O)[C@@H]([C@@H](C)CC)NC(=O)[C@H](NC(=O)[C@H](NC(=O)[C@H](CCCNCc2ccc(N3CCOCC3)cc2)NC(=O)[C@H]2CCCN2C(=O)[C@H](NC(=O)[C@@H](NC(=O)[C@@H](NC(=O)[C@H](NC(=O)CCCC(C)C)C(C)C)[C@@H](C)O)C(C)C)C(C)C)[C@@H](C)CC)[C@@H](C)OC(=O)[C@H](C(C)C)NC1=O
GI50 [1]: 1.51 µM
TGI [1]: 2.88 µM
GI50 [2]: 0.933 µM
TGI [2]: 2.19 µM
GI50 [3]: 1.58 µM
LC50 [3]: 7.41 µM
TGI [3]: 3.47 µM
LC50 [4]: 4.79 µM
GI50 ([4]; read-out: GI50): 1.27 µM
TGI ([4]; read-out: TGI): 2.47 µM
GI50 ([4]; read-out: pGI50 (converted)): 1.26 µM
TGI ([4]; read-out: pTGI (converted)): 2.45 µM
GI50 [5]: 1.48 µM
LC50 [5]: 5.37 µM
TGI [5]: 2.82 µM
GI50 [6]: 1.38 µM
TGI [6]: 2.69 µM
GI50 [7]: 1.45 µM
growth at 0.008 µM [8]: 101%
growth at 0.008 µM [9]: 98%
IC50 [10]: 5 µM
MFC [10]: 20 µM (≈ 33.1 µg/mL)
MIC [10]: 10 µM (≈ 16.5 µg/mL)
Activity [11]: Toxic
Activity [12]: Toxic
growth at 0.008 µM [13]: 81%
growth at 0.008 µM [14]: 102%
growth at 0.008 µM [15]: 103%
growth at 0.08 µM [16]: 100%
growth at 0.08 µM [17]: 107%
growth at 0.08 µM [18]: 103%
growth at 0.8 µM [19]: 79%
growth at 0.8 µM [20]: 90%
growth at 0.8 µM [21]: 105%
growth at 0.8 µM [22]: 98%
growth at 0.8 µM [23]: 100%
growth at 8 µM [24]: -76%
growth at 8 µM [25]: -73%
growth at 8 µM [26]: -80%
growth at 8 µM [27]: -100%
growth at 8 µM [28]: -84%
growth at 8 µM [29]: -53%
growth at 8 µM [30]: -88%
growth at 8 µM [31]: -63%
growth at 80 µM [32]: -7%
growth at 80 µM [33]: -81%
Activity [34]: inactive
GI50 [35]: 1.55 µM
LC50 [35]: 6.03 µM
TGI [35]: 3.09 µM
GI50 ([36]; read-out: GI50): 0.264 µM
TGI ([36]; read-out: TGI): 0.814 µM
GI50 ([36]; read-out: pGI50 (converted)): 0.263 µM
TGI ([36]; read-out: pTGI (converted)): 0.813 µM
GI50 [37]: 1.45 µM

C/C=C1\NC(=O)[C@H](Cc2ccccc2)NC(=O)[C@@H](C(C)C)NC(=O)[C@@H]([C@@H](C)CC)NC(=O)[C@H](NC(=O)[C@H](NC(=O)[C@H](CCCNCc2ccc(F)c(C)c2)NC(=O)[C@H]2CCCN2C(=O)[C@H](NC(=O)[C@@H](NC(=O)[C@@H](NC(=O)[C@H](NC(=O)CCCC(C)C)C(C)C)[C@@H](C)O)C(C)C)C(C)C)[C@@H](C)CC)[C@@H](C)OC(=O)[C@H](C(C)C)NC1=O
GI50 [1]: 1.41 µM
TGI [1]: 2.69 µM
GI50 [2]: 0.813 µM
LC50 [2]: 3.8 µM
TGI [2]: 1.74 µM
GI50 [3]: 1.32 µM
LC50 [3]: 4.47 µM
TGI [3]: 2.45 µM
LC50 [4]: 4.07 µM
GI50 ([4]; read-out: GI50): 1.12 µM
TGI ([4]; read-out: TGI): 2.14 µM
GI50 ([4]; read-out: pGI50 (converted)): 1.12 µM
TGI ([4]; read-out: pTGI (converted)): 2.14 µM
GI50 [5]: 1.48 µM
TGI [5]: 2.88 µM
GI50 [6]: 1.32 µM
TGI [6]: 2.63 µM
GI50 [7]: 1.26 µM
growth at 0.008 µM [8]: 105%
growth at 0.008 µM [9]: 100%
IC50 [10]: 3.09 µM
MFC [10]: 10 µM (≈ 16 µg/mL)
MIC [10]: 10 µM (≈ 16 µg/mL)
Activity [11]: Toxic
Activity [12]: Non-toxic
growth at 0.008 µM [13]: 104%
growth at 0.008 µM [14]: 101%
growth at 0.008 µM [15]: 103%
growth at 0.08 µM [16]: 96%
growth at 0.08 µM [17]: 103%
growth at 0.08 µM [18]: 101%
growth at 0.8 µM [19]: 92%
growth at 0.8 µM [20]: 90%
growth at 0.8 µM [21]: 100%
growth at 0.8 µM [22]: 75%
growth at 0.8 µM [23]: 93%
growth at 8 µM [24]: -82%
growth at 8 µM [25]: -76%
growth at 8 µM [26]: -73%
growth at 8 µM [27]: -98%
growth at 8 µM [28]: -97%
growth at 8 µM [29]: -53%
growth at 8 µM [30]: -95%
growth at 8 µM [31]: -61%
growth at 80 µM [32]: -19%
growth at 80 µM [33]: -91%
Activity [34]: inactive
GI50 [35]: 1.38 µM
LC50 [35]: 4.27 µM
TGI [35]: 2.45 µM
LC50 [36]: 1.38 µM
GI50 ([36]; read-out: GI50): 0.181 µM
TGI ([36]; read-out: TGI): 0.419 µM
GI50 ([36]; read-out: pGI50 (converted)): 0.182 µM
TGI ([36]; read-out: pTGI (converted)): 0.417 µM
GI50 [37]: 0.955 µM
